# Assay results reported in ChEMBL document CHEMBL1671716, “Antimicrobial susceptibility patterns for recent clinical isolates of anaerobic bacteria in South Korea” (2010).
# Columns and labels:
# [1] = test system: Prevotella intermedia; assay: Antimicrobial activity against Prevotella intermedia after 48 hrs by agar dilution method; format: functional
# Procedure, shortened: (§1)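 CLSI agar dilution (M11-A7); inoculum 10^5 CFU applied by replicator; plates incubated anaerobically 48 h at 37°C. For piperacillin-tazobactam, tazobactam held constant at 4 μg/ml.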
# [2] = test system: Schaalia meyeri; assay: Antimicrobial activity against Actinomyces meyeri after 48 hrs by agar dilution method; format: functional
# Procedure, shortened: (§2)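 MICs on clinical anaerobe isolates by the CLSI agar dilution method. Inoculum of 10^5 CFU applied with a Steers replicator. Plates incubated 48 h at 37°C in an anaerobic chamber.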
# [3] = test system: Finegoldia magna; assay: Antimicrobial activity against Finegoldia magna assessed as percent susceptible isolates after 48 hrs by agar dilution method; format: functional; procedure, shortened: as §1
# [4] = test system: Peptoniphilus asaccharolyticus; assay: Antimicrobial activity against Peptoniphilus asaccharolyticus assessed as percent susceptible isolates after 48 hrs by agar dilution method; format: functional; procedure, shortened: as §1
# [5] = test system: Bacteroides caccae; assay: Antimicrobial activity against Bacteroides caccae assessed as percent susceptible isolates after 48 hrs by agar dilution method; format: functional
# [6] = test system: Bifidobacterium adolescentis; assay: Antimicrobial activity against Bifidobacterium adolescentis after 48 hrs by agar dilution method; format: functional; procedure, shortened: as §2
# [7] = test system: Anaerococcus prevotii; assay: Antimicrobial activity against Anaerococcus prevotii assessed as percent susceptible isolates after 48 hrs by agar dilution method; format: functional
# [8] = test system: Schaalia odontolytica; assay: Antimicrobial activity against Actinomyces odontolyticus assessed as percent resistant isolates after 48 hrs by agar dilution method; format: functional
# Procedure, shortened: (§3)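 CLSI agar dilution on recent Korean clinical anaerobe isolates. Inoculum 10^5 CFU per spot by replicator. Plates incubated in an anaerobic chamber at 37°C for 48 h. For piperacillin plus tazobactam, tazobactam was held constant at 4 μg/ml. Resistance and susceptibility rates derived from MICs.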
# [9] = test system: Bifidobacterium sp.; assay: Antimicrobial activity against Bifidobacterium sp. after 48 hrs by agar dilution method; format: functional; procedure, shortened: as §2
# [10] = test system: Bifidobacterium adolescentis; assay: Antimicrobial activity against Bifidobacterium adolescentis assessed as percent resistant isolates after 48 hrs by agar dilution method; format: functional; procedure, shortened: as §3
# [11] = test system: Hoylesella oralis; assay: Antimicrobial activity against Prevotella oralis assessed as percent susceptible isolates after 48 hrs by agar dilution method; format: functional
# Procedure, shortened: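 CLSI agar dilution MIC testing of clinical isolates. 10^5 CFU spotted by replicator, plates incubated 48 h at 37°C in an anaerobic chamber. Susceptibility rates derived from the MICs.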
# [12] = test system: Actinomyces israelii; assay: Antimicrobial activity against Actinomyces israelii assessed as percent resistant isolates after 48 hrs by agar dilution method; format: functional; procedure, shortened: as §3
# [13] = test system: Actinomyces israelii; assay: Antimicrobial activity against Actinomyces israelii after 48 hrs by agar dilution method; format: functional; procedure, shortened: as §2
# [14] = test system: Parabacteroides distasonis; assay: Antimicrobial activity against Bacteroides distasonis assessed as percent susceptible isolates after 48 hrs by agar dilution method; format: functional
# [15] = test system: Finegoldia magna; assay: Antimicrobial activity against Finegoldia magna assessed as percent resistant isolates after 48 hrs by agar dilution method; format: functional; procedure, shortened: as §3
# [16] = test system: Eubacterium sp.; assay: Antimicrobial activity against Eubacterium sp. assessed as percent susceptible isolates after 48 hrs by agar dilution method; format: functional; procedure, shortened: as §1
# [17] = test system: Bacteroides caccae; assay: Antimicrobial activity against Bacteroides caccae after 48 hrs by agar dilution method; format: functional; procedure, shortened: as §2
# [18] = test system: Hoylesella oralis; assay: Antimicrobial activity against Prevotella oralis assessed as percent resistant isolates after 48 hrs by agar dilution method; format: functional; procedure, shortened: as §3
# [19] = test system: Parabacteroides distasonis; assay: Antimicrobial activity against Bacteroides distasonis assessed as percent resistant isolates after 48 hrs by agar dilution method; format: functional; procedure, shortened: as §3
# [20] = test system: Prevotella buccae; assay: Antimicrobial activity against Prevotella buccae assessed as percent resistant isolates after 48 hrs by agar dilution method; format: functional, Segatella buccae; procedure, shortened: as §3
# [21] = test system: Phocaeicola vulgatus; assay: Antimicrobial activity against Bacteroides vulgatus assessed as percent susceptible isolates after 48 hrs by agar dilution method; format: functional
# [22] = test system: Bifidobacterium sp.; assay: Antimicrobial activity against Bifidobacterium sp. assessed as percent resistant isolates after 48 hrs by agar dilution method; format: functional; procedure, shortened: as §3
# [23] = test system: Bifidobacterium sp.; assay: Antimicrobial activity against Bifidobacterium sp. assessed as percent susceptible isolates after 48 hrs by agar dilution method; format: functional; procedure, shortened: as §1
# [24] = test system: Eubacterium sp.; assay: Antimicrobial activity against Eubacterium sp. assessed as percent resistant isolates after 48 hrs by agar dilution method; format: functional; procedure, shortened: as §3
# [25] = test system: Finegoldia magna; assay: Antimicrobial activity against Finegoldia magna after 48 hrs by agar dilution method; format: functional; procedure, shortened: as §1
# [26] = test system: Bacteroides ovatus; assay: Antimicrobial activity against Bacteroides ovatus assessed as percent resistant isolates after 48 hrs by agar dilution method; format: functional; procedure, shortened: as §3
# [27] = test system: Prevotella buccae; assay: Antimicrobial activity against Prevotella buccae assessed as percent susceptible isolates after 48 hrs by agar dilution method; format: functional, Segatella buccae; procedure, shortened: as §1
# [28] = test system: Actinomyces naeslundii; assay: Antimicrobial activity against Actinomyces naeslundii assessed as percent resistant isolates after 48 hrs by agar dilution method; format: functional; procedure, shortened: as §3
# [29] = test system: Bifidobacterium adolescentis; assay: Antimicrobial activity against Bifidobacterium adolescentis assessed as percent susceptible isolates after 48 hrs by agar dilution method; format: functional
# [30] = test system: Actinomyces naeslundii; assay: Antimicrobial activity against Actinomyces naeslundii after 48 hrs by agar dilution method; format: functional; procedure, shortened: as §2
# [31] = test system: Anaerococcus prevotii; assay: Antimicrobial activity against Anaerococcus prevotii assessed as percent resistant isolates after 48 hrs by agar dilution method; format: functional; procedure, shortened: as §3
# [32] = test system: Bacteroides fragilis; assay: Antimicrobial activity against Bacteroides fragilis assessed as percent susceptible isolates after 48 hrs by agar dilution method; format: functional
# [33] = test system: Phocaeicola vulgatus; assay: Antimicrobial activity against Bacteroides vulgatus assessed as percent resistant isolates after 48 hrs by agar dilution method; format: functional; procedure, shortened: as §3
# [34] = test system: Phocaeicola vulgatus; assay: Antimicrobial activity against Bacteroides vulgatus after 48 hrs by agar dilution method; format: functional; procedure, shortened: as §2
# [35] = test system: Parvimonas micra; assay: Antimicrobial activity against Peptostreptococcus micros after 48 hrs by agar dilution method; format: functional; procedure, shortened: as §1
# [36] = test system: Prevotella intermedia; assay: Antimicrobial activity against Prevotella intermedia assessed as percent resistant isolates after 48 hrs by agar dilution method; format: functional; procedure, shortened: as §3
# [37] = test system: Peptostreptococcus anaerobius; assay: Antimicrobial activity against Peptostreptococcus anaerobius assessed as percent susceptible isolates after 48 hrs by agar dilution method; format: functional; procedure, shortened: as §3
# [38] = test system: Anaerococcus prevotii; assay: Antimicrobial activity against Anaerococcus prevotii after 48 hrs by agar dilution method; format: functional; procedure, shortened: as §2
# [39] = test system: Peptostreptococcus anaerobius; assay: Antimicrobial activity against Peptostreptococcus anaerobius after 48 hrs by agar dilution method; format: functional; procedure, shortened: as §1
# [40] = test system: Schaalia odontolytica; assay: Antimicrobial activity against Actinomyces odontolyticus after 48 hrs by agar dilution method; format: functional; procedure, shortened: as §2
# [41] = test system: Bacteroides caccae; assay: Antimicrobial activity against Bacteroides caccae assessed as percent resistant isolates after 48 hrs by agar dilution method; format: functional; procedure, shortened: as §3
# [42] = test system: Parabacteroides distasonis; assay: Antimicrobial activity against Bacteroides distasonis after 48 hrs by agar dilution method; format: functional; procedure, shortened: as §2
structure (smiles),measurement,setting,value
COc1c(N2C[C@@H]3CCCN[C@@H]3C2)c(F)cc2c(=O)c(C(=O)O)cn(C3CC3)c12 [MOXIFLOXACIN],MIC,[1],0.5 µg/mL
same,MIC50,[1],0.5 µg/mL
same,MIC90,[1],0.5 µg/mL
same,MIC50,[2],1 µg/mL
same,MIC90,[2],2 µg/mL
same,Activity,[3],60%
same,Activity,[4],100%
same,Activity,[5],72%
same,MIC50,[6],1 µg/mL
same,MIC90,[6],2 µg/mL
same,Activity,[7],87%
same,Activity,[8],0%
same,MIC50,[9],1 µg/mL
same,MIC90,[9],2 µg/mL
same,Activity,[10],15%
same,Activity,[11],56%
same,Activity,[12],0%
same,MIC50,[13],1 µg/mL
same,MIC90,[13],2 µg/mL
same,Activity,[14],72%
same,Activity,[15],27%
same,Activity,[16],92%
same,MIC50,[17],2 µg/mL
same,MIC90,[17],16 µg/mL
same,Activity,[18],11%
same,Activity,[19],18%
same,Activity,[20],11%
same,Activity,[21],72%
same,Activity,[22],0%
same,Activity,[23],92%
same,Activity,[24],0%
same,MIC50,[25],0.5 µg/mL
same,MIC90,[25],8 µg/mL
same,Activity,[26],18%
same,Activity,[27],56%
same,Activity,[28],0%
same,Activity,[29],92%
same,MIC50,[30],1 µg/mL
same,MIC90,[30],2 µg/mL
same,Activity,[31],13%
same,Activity,[32],84%
same,Activity,[33],18%
same,MIC50,[34],2 µg/mL
same,MIC90,[34],16 µg/mL
same,MIC50,[35],0.125 µg/mL
same,MIC90,[35],0.25 µg/mL
same,Activity,[36],0%
same,Activity,[37],92%
same,MIC50,[38],0.25 µg/mL
same,MIC90,[38],8 µg/mL
same,MIC50,[39],0.125 µg/mL
same,MIC90,[39],0.25 µg/mL
same,MIC50,[40],1 µg/mL
same,MIC90,[40],2 µg/mL
same,Activity,[41],18%
same,MIC50,[42],2 µg/mL
same,MIC90,[42],16 µg/mL
